Measured values: ChEMBL document CHEMBL1137781, “Synthesis and preclinical evaluation of novel PET probes for P-glycoprotein function and expression” (J Med Chem, 2009)

Experiments:
Bone [1] = assay: Biodistribution in Wistar rat bone at 38+/-8 MBq, iv after 80 mins; assay type: ADME, organism-based, Bone element; settings: in vivo
[2] = Biodistribution in Wistar rat entorhinal cortex at 38+/-8 MBq, iv after 80 mins; assay type: ADME, organism-based; settings: in vivo
Summary of the method: (§1)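 Male Wistar rats (12 h light/dark, chow ad libitum) were fitted with a femoral arterial cannula under isoflurane. They were pretreated via tail vein with saline, cyclosporin A (50 mg/kg), or nonradioactive tracer compound (15 mg/kg; 10 mg/mL in saline with 35% ethanol). The 11C tracer was then given via penile vein, followed by 76 min microPET. Animals were then terminated; excised tissues were weighed and gamma-counted with decay correction. Values are SUVs (tissue MBq/g × body weight g / injected MBq).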

Heart [3] = assay: Biodistribution in 50 mg/kg cyclosporin A pretreated Wistar rat heart at 49+/-11 MBq, iv after 80 mins; assay type: ADME, organism-based; parameters: dose 50 mg/kg, route intravenous; settings: in vivo
Hippocampus [4] = assay: Biodistribution in Wistar rat hippocampus at 38+/-8 MBq, iv after 80 mins; assay type: ADME, organism-based; settings: in vivo; summary of the method: as §1
[5] = Biodistribution in Wistar rat parietal/temporal/occipital cortex at 38+/-8 MBq, iv after 80 mins; assay type: ADME, organism-based; settings: in vivo; summary of the method: as §1
Lung = assay: Biodistribution in 50 mg/kg cyclosporin A pretreated Wistar rat lung at 49+/-11 MBq, iv after 80 mins; assay type: ADME, organism-based; parameters: dose 50 mg/kg, route intravenous; settings: in vivo
Cerebellum [6] = assay: Biodistribution in Wistar rat cerebellum at 38+/-8 MBq, iv after 80 mins; assay type: ADME, organism-based; settings: in vivo
[7] = Biodistribution in 50 mg/kg cyclosporin A pretreated Wistar rat parietal/temporal/occipital cortex at 49+/-11 MBq, iv after 80 mins; assay type: ADME, organism-based; parameters: dose 50 mg/kg, route intravenous; settings: in vivo
[8] = Biodistribution in Wistar rat frontal cortex at 38+/-8 MBq, iv after 80 mins; assay type: ADME, organism-based; settings: in vivo; summary of the method: as §1
Plasma [9] = assay: Biodistribution in Wistar rat plasma at 38+/-8 MBq, iv after 80 mins; assay type: ADME, organism-based; settings: in vivo
Summary of the method: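 Male Wistar rats under isoflurane were given tracer via the penile vein after tail-vein pretreatment with saline or drug. At the end of a 76 min microPET scan the anesthetized animals were terminated. Blood was collected and centrifuged 5 min at 1000g for plasma. Plasma was weighed, γ-counted with decay correction and expressed as SUV (tissue MBq/g × body weight/injected dose).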

Rattus norvegicus [10] = assay: AUC in 50 mg/kg cyclosporin A pretreated Wistar rat at 49+/-11 MBq, iv; assay type: ADME, organism-based, Plasma; parameters: dose 50 mg/kg, route intravenous; settings: in vivo
Summary of the method: (§2)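 Male Wistar rats with a femoral arterial cannula placed under isoflurane. Saline or cyclosporin A (50 mg/kg, commercial solution) given via tail vein, then the [11C] tracer via penile vein. Dynamic microPET over the brain for 76 min, with 14 arterial samples to 60 min. Plasma counted in a γ counter. AUC of whole-brain or plasma SUV over 0-60 min.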

[11] = Biodistribution in 50 mg/kg cyclosporin A pretreated Wistar rat amygdala at 49+/-11 MBq, iv after 80 mins; assay type: ADME, organism-based; parameters: dose 50 mg/kg, route intravenous; settings: in vivo
Summary of the method: (§3)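 Male Wistar rats pretreated with saline or cyclosporin A (50 mg/kg) via tail vein, then given the [11C] tracer via penile vein. Tissues excised after scanning and weighed. γ counting with decay correction. Results as SUV normalized to body weight and injected dose.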

Muscle tissue [12] = assay: Biodistribution in 50 mg/kg cyclosporin A pretreated Wistar rat muscle at 49+/-11 MBq, iv after 80 mins; assay type: ADME, organism-based; parameters: dose 50 mg/kg, route intravenous; settings: in vivo
[13] = Biodistribution in 50 mg/kg cyclosporin A pretreated Wistar rat red blood cells at 49+/-11 MBq, iv after 80 mins; assay type: ADME, organism-based, Erythrocyte; parameters: dose 50 mg/kg, route intravenous; settings: in vivo
Colon [14] = assay: Biodistribution in 50 mg/kg cyclosporin A pretreated Wistar rat colon at 49+/-11 MBq, iv after 80 mins; assay type: ADME, organism-based; parameters: dose 50 mg/kg, route intravenous; settings: in vivo
Summary of the method: (§4)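 Male Wistar rats pretreated via tail vein with saline or cyclosporin A (50 mg/kg, commercial solution), then given the [11C] tracer via penile vein. After microPET scanning the anesthetized rats were killed. Tissues were excised and weighed, and blood was centrifuged into plasma and cells. γ counting with decay correction. Results as SUV (tissue MBq/g × body weight/injected dose).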

Cerebellum [15] = assay: Biodistribution in 50 mg/kg cyclosporin A pretreated Wistar rat cerebellum at 49+/-11 MBq, iv after 80 mins; assay type: ADME, organism-based; parameters: dose 50 mg/kg, route intravenous; settings: in vivo; summary of the method: as §4
Duodenum [16] = assay: Biodistribution in 50 mg/kg cyclosporin A pretreated Wistar rat duodenum at 49+/-11 MBq, iv after 80 mins; assay type: ADME, organism-based; parameters: dose 50 mg/kg, route intravenous; settings: in vivo; summary of the method: as §4
[17] = Biodistribution in Wistar rat fat at 38+/-8 MBq, iv after 80 mins; assay type: ADME, organism-based, Adipose tissue; settings: in vivo; summary of the method: as §1
Bone [18] = assay: Biodistribution in 50 mg/kg cyclosporin A pretreated Wistar rat bone at 49+/-11 MBq, iv after 80 mins; assay type: ADME, organism-based, Bone element; parameters: dose 50 mg/kg, route intravenous; settings: in vivo; summary of the method: as §3
[19] = Biodistribution in 50 mg/kg cyclosporin A pretreated Wistar rat cingulate cortex at 49+/-11 MBq, iv after 80 mins; assay type: ADME, organism-based; parameters: dose 50 mg/kg, route intravenous; settings: in vivo; summary of the method: as §4
Rattus norvegicus [20] = assay: AUC in Wistar rat at 38+/-8 MBq, iv; assay type: ADME, organism-based, Plasma; settings: in vivo; summary of the method: as §2
Plasma [21] = assay: Biodistribution in 50 mg/kg cyclosporin A pretreated Wistar rat plasma at 49+/-11 MBq, iv after 80 mins; assay type: ADME, organism-based; parameters: dose 50 mg/kg, route intravenous; settings: in vivo
[22] = Biodistribution in 50 mg/kg cyclosporin A pretreated Wistar rat bulbus olfactorius at 49+/-11 MBq, iv after 80 mins; assay type: ADME, organism-based, Olfactory bulb; parameters: dose 50 mg/kg, route intravenous; settings: in vivo; summary of the method: as §4
Pons [23] = assay: Biodistribution in 50 mg/kg cyclosporin A pretreated Wistar rat pons at 49+/-11 MBq, iv after 80 mins; assay type: ADME, organism-based; parameters: dose 50 mg/kg, route intravenous; settings: in vivo
[24] = Biodistribution in Wistar rat medulla at 38+/-8 MBq, iv after 80 mins; assay type: ADME, organism-based, Medulla of organ; settings: in vivo; summary of the method: as §1
[25] = Biodistribution in Wistar rat amygdala at 38+/-8 MBq, iv after 80 mins; assay type: ADME, organism-based; settings: in vivo
Spleen = assay: Biodistribution in Wistar rat spleen at 38+/-8 MBq, iv after 80 mins; assay type: ADME, organism-based; settings: in vivo
Striatum [26] = assay: Biodistribution in 50 mg/kg cyclosporin A pretreated Wistar rat striatum at 49+/-11 MBq, iv after 80 mins; assay type: ADME, organism-based; parameters: dose 50 mg/kg, route intravenous; settings: in vivo
Muscle tissue [27] = assay: Biodistribution in Wistar rat muscle at 38+/-8 MBq, iv after 80 mins; assay type: ADME, organism-based; settings: in vivo; summary of the method: as §1
[28] = Biodistribution in Wistar rat red blood cells at 38+/-8 MBq, iv after 80 mins; assay type: ADME, organism-based, Erythrocyte; settings: in vivo
Kidney [29] = assay: Biodistribution in 50 mg/kg cyclosporin A pretreated Wistar rat kidney at 49+/-11 MBq, iv after 80 mins; assay type: ADME, organism-based; parameters: dose 50 mg/kg, route intravenous; settings: in vivo
[30] = Biodistribution in Wistar rat cingulate cortex at 38+/-8 MBq, iv after 80 mins; assay type: ADME, organism-based; settings: in vivo; summary of the method: as §1
Liver [31] = assay: Biodistribution in Wistar rat liver at 38+/-8 MBq, iv after 80 mins; assay type: ADME, organism-based; settings: in vivo; summary of the method: as §1
[32] = Biodistribution in Wistar rat bulbus olfactorius at 38+/-8 MBq, iv after 80 mins; assay type: ADME, organism-based, Olfactory bulb; settings: in vivo
Pons [33] = assay: Biodistribution in Wistar rat pons at 38+/-8 MBq, iv after 80 mins; assay type: ADME, organism-based; settings: in vivo
Striatum [34] = assay: Biodistribution in Wistar rat striatum at 38+/-8 MBq, iv after 80 mins; assay type: ADME, organism-based; settings: in vivo
Ileum [35] = assay: Biodistribution in Wistar rat ileum at 38+/-8 MBq, iv after 80 mins; assay type: ADME, organism-based; settings: in vivo; summary of the method: as §1
[36] = Biodistribution in 50 mg/kg cyclosporin A pretreated Wistar rat frontal cortex at 49+/-11 MBq, iv after 80 mins; assay type: ADME, organism-based; parameters: dose 50 mg/kg, route intravenous; settings: in vivo
Hippocampus [37] = assay: Biodistribution in 50 mg/kg cyclosporin A pretreated Wistar rat hippocampus at 49+/-11 MBq, iv after 80 mins; assay type: ADME, organism-based; parameters: dose 50 mg/kg, route intravenous; settings: in vivo
[38] = Biodistribution in 50 mg/kg cyclosporin A pretreated Wistar rat medulla at 49+/-11 MBq, iv after 80 mins; assay type: ADME, organism-based, Medulla of organ; parameters: dose 50 mg/kg, route intravenous; settings: in vivo
Heart [39] = assay: Biodistribution in Wistar rat heart at 38+/-8 MBq, iv after 80 mins; assay type: ADME, organism-based; settings: in vivo; summary of the method: as §1
Duodenum [40] = assay: Biodistribution in Wistar rat duodenum at 38+/-8 MBq, iv after 80 mins; assay type: ADME, organism-based; settings: in vivo; summary of the method: as §1
Kidney [41] = assay: Biodistribution in Wistar rat kidney at 38+/-8 MBq, iv after 80 mins; assay type: ADME, organism-based; settings: in vivo; summary of the method: as §1
[42] = Biodistribution in 50 mg/kg cyclosporin A pretreated Wistar rat trachea at 49+/-11 MBq, iv after 80 mins; assay type: ADME, organism-based; parameters: dose 50 mg/kg, route intravenous; settings: in vivo
Pancreas = assay: Biodistribution in Wistar rat pancreas at 38+/-8 MBq, iv after 80 mins; assay type: ADME, organism-based; settings: in vivo; summary of the method: as §1
Ileum [43] = assay: Biodistribution in 50 mg/kg cyclosporin A pretreated Wistar rat ileum at 49+/-11 MBq, iv after 80 mins; assay type: ADME, organism-based; parameters: dose 50 mg/kg, route intravenous; settings: in vivo
[44] = Biodistribution in 50 mg/kg cyclosporin A pretreated Wistar rat entorhinal cortex at 49+/-11 MBq, iv after 80 mins; assay type: ADME, organism-based; parameters: dose 50 mg/kg, route intravenous; settings: in vivo; summary of the method: as §4
Colon [45] = assay: Biodistribution in Wistar rat colon at 38+/-8 MBq, iv after 80 mins; assay type: ADME, organism-based; settings: in vivo; summary of the method: as §1
Liver [46] = assay: Biodistribution in 50 mg/kg cyclosporin A pretreated Wistar rat liver at 49+/-11 MBq, iv after 80 mins; assay type: ADME, organism-based; parameters: dose 50 mg/kg, route intravenous; settings: in vivo
Plasma [47] = assay: Biodistribution in Wistar rat plasma at 38+/-8 MBq, iv after 60 mins; assay type: ADME, organism-based; settings: in vivo, 1 h
[48] = Biodistribution in 50 mg/kg cyclosporin A pretreated Wistar rat fat at 49+/-11 MBq, iv after 80 mins; assay type: ADME, organism-based, Adipose tissue; parameters: dose 50 mg/kg, route intravenous; settings: in vivo; summary of the method: as §4
[49] = Biodistribution in Wistar rat trachea at 38+/-8 MBq, iv after 80 mins; assay type: ADME, organism-based; settings: in vivo

- SUV (Bone [1]): 0.25
- SUV [2]: 0.027
- SUV (Heart [3]): 0.3
- SUV (Hippocampus [4]): 0.036
- SUV [5]: 0.036
- SUV (Lung): 1.95
- SUV (Cerebellum [6]): 0.052
- SUV [7]: 0.64
- SUV [8]: 0.031
- SUV (Plasma [9]): 0.13
- AUC (Rattus norvegicus [10]): 110%
- SUV [11]: 0.62
- SUV (Muscle tissue [12]): 0.37
- SUV [13]: 0.07
- SUV (Colon [14]): 0.4
- SUV (Cerebellum [15]): 0.6
- SUV (Duodenum [16]): 0.63
- SUV [17]: 0.38
- SUV (Bone [18]): 0.38
- SUV [19]: 0.5
- AUC (Rattus norvegicus [20]): 100%
- SUV (Plasma [21]): 0.17
- SUV [22]: 0.57
- SUV (Pons [23]): 0.68
- SUV [24]: 0.044
- SUV [25]: 0.034
- SUV (Spleen): 0.93
- SUV (Striatum [26]): 0.55
- SUV (Muscle tissue [27]): 0.29
- SUV [28]: 0.06
- SUV (Kidney [29]): 1.07
- SUV [30]: 0.027
- SUV (Liver [31]): 1.23
- SUV [32]: 0.038
- SUV (Pons [33]): 0.034
- SUV (Striatum [34]): 0.038
- SUV (Ileum [35]): 0.49
- SUV [36]: 0.52
- SUV (Hippocampus [37]): 0.54
- SUV [38]: 0.67
- SUV (Heart [39]): 0.24
- SUV (Duodenum [40]): 0.78
- SUV (Kidney [41]): 0.61
- SUV [42]: 0.46
- SUV (Pancreas): 0.82
- SUV (Ileum [43]): 0.56
- SUV [44]: 0.59
- SUV (Colon [45]): 0.32
- SUV (Liver [46]): 1.84
- SUV (Plasma [47]): 0.18
- SUV [48]: 0.5
- SUV [49]: 0.35
SMILES: COc1ccc(CCN([11CH3])CCCC(C#N)(c2ccc(OC)c(OC)c2)C(C)C)cc1OC (configuration not stated)
